These entries were drawn from the full list.
Apaf1 activ = activators of human Apaf-1 apoptosome. activity change, negative = activation, % at 20 µM. Apaf-1 apoptosome caspase-3 activation, DEVD-Rh110 fluorescence; active compounds read low. AID 489031. O14727. 0.31% of 330,000 active;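 active means activity change at or below -40% at 20 µM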
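Material: reconstituted apoptosome of Apaf-1, cytochrome c, caspase-9, procaspase-3; times: 30 min preincubation, 50 min reaction, room temperature; measured by: fluorescence, 540 nm emission, 480 nm excitation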
Rh110 interf act = Rh110 signal interference in Apaf-1 activator counter-screen; shares compounds with Apaf1 activ; Rh110 fluorescence interference, quenched caspase reaction, Ex480/Em540; fluorescence interference (activity change), % at 20 µM, hits read low; 980 tested, under 10 active; AID 504616;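 active means mean activity change at or below -40% when tested at 20 µM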
Apaf-1 act conf2 = confirmation of human Apaf-1 activators; shares compounds with Apaf1 activ; reconstituted apoptosome caspase-3 activity, DEVD-Rh110 fluorescence; active compounds read low; activity change, negative = activation, % at 20 µM; 5% of 980 active; AID 504617;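 active means mean activity change at or below -40%, meaning activation of 40% or more, at 20 µM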
Fluor interf act = counter-screen for Apaf-1 activators: fluorescence interference, dose response; shares compounds with Apaf1 activ; fluorescence interference counterscreen, Apaf-1 activator assay; EC50, µM; 55 tested, under 10 active; call rule not given here
* marks the source's active call; other numbers are inactive results; + = active, no number.

SMILES | Apaf1 activ | others
Cn1c(=O)c2cc(NCc3ccccc3)nnc2n(C)c1=O | 93.8
COc1ccccc1-c1sc2cc3c(cc2c1-c1ccc(OCCN2CCCCC2)cc1)OCO3 | 59.4
C[n+]1ccccc1/C=N/O | -0.1
Clc1ccc(/C=N/Nc2ncnc3ccccc23)cc1Cl | 42.8
COc1ccc(C(=O)NCC23C=CC(O2)C2C(=O)N(Cc4ccccc4)C(=O)C23)cc1 (stereo unspecified) | -75.2* | Rh110 interf act=-1.2;Apaf-1 act conf2=15.0
CC1=NN(c2ccccc2)C(=O)C1 | 41.3
COc1ccc(CC2=CC(=O)c3ccccc3C2=O)cc1 | 49.6
Cc1cc2cc(CNC(=S)Nc3ccc(OC(F)(F)F)cc3)ccc2n1C | 59.1
O=[N+]([O-])c1c(Nc2ccccn2)cc(Cl)c2nonc12 | 91.3
COc1ccc(C(=O)/C=C/C(=O)N(CC(=O)NC2CCCCC2)CC2CCCO2)c(O)c1 (stereo unspecified) | 49.3
CC(=O)c1ccc(NC(=S)Nc2cccc3cnccc23)cc1 | 96.3
O=C1NC(Cc2ccc(O)cc2)c2nc3ccc(Cl)cc3c(=O)n2-c2ccc(Cl)cc21 (stereo unspecified) | -42.1*
COc1ccc(S(=O)(=O)N/N=C\c2ccc3c(c2)OCO3)c(OC)c1 | -119.5* | Rh110 interf act=0.1;Apaf-1 act conf2=5.7
Cc1cc(C)nc(-n2nc(C)cc2NC(=O)CN2CCc3ccccc3C2)n1 | 54.2
CCOc1ccccc1N(CC(=O)Nc1ccc(S(=O)(=O)N2CCOCC2)cc1)S(=O)(=O)c1ccc(Cl)cc1 | -68.1* | Rh110 interf act=-1.0;Apaf-1 act conf2=10.5
NC(N)=Nc1cc2ccccc2c2ccccc12 | 76.8
COc1cccc(NC(=S)NC(=O)c2cncc(Br)c2)c1 | -318.0* | Rh110 interf act=-0.6;Apaf-1 act conf2=10.1
Cc1cc(-c2ccc(N=Nc3c(S(=O)(=O)O)cc4cc(S(=O)(=O)O)cc(N)c4c3O)c(C)c2)ccc1N=Nc1c(S(=O)(=O)O)cc2cc(S(=O)(=O)O)cc(N)c2c1O | 98.3
CCOC(=O)N1CCC(NC(=O)CN2C(=O)CSc3ncccc32)CC1 | 62.8
COc1ccc(/C=N/Nc2cc(N(C)C)nc(N(C)C)n2)cc1 | 96.6
CN(C)C(=O)c1ccc(NC(=O)COc2cccc(Oc3ccccc3)c2)cc1 | 61.1
CC(C)C(=O)NC(c1cccs1)c1cc([N+](=O)[O-])c2cccnc2c1O (stereo unspecified) | 68.3
Cc1cccc(NC(=O)c2sc3nc4c(c(-c5cccs5)c3c2N)CN(C)CC4)c1 | 49.9
Cc1ccc(S(=O)(=O)CCC(=O)NCc2ccccc2)cc1 | -63.5* | Rh110 interf act=3.7;Apaf-1 act conf2=8.1
COc1ccc(OC)c2c1sc(=NC(=O)C(C)(C)C)n2C | -370.3* | Rh110 interf act=1.0;Apaf-1 act conf2=8.6
SMILES | Apaf1 activ | others
CCN1CCN(c2cc(N3CCN(C(=O)c4ccco4)CC3)c3c4c(onc24)-c2ccccc2C3=O)CC1 | 41.8
CCOC(=O)CSc1nc2cc(C(=O)NCc3ccco3)ccc2c(=O)n1-c1ccc(F)cc1 | -105.2* | Rh110 interf act=3.2;Apaf-1 act conf2=12.4
Cc1ccc(NC(=O)CN2C(=O)S/C(=C/c3ccc(-c4cc(C(=O)O)ccc4C)o3)C2=O)cc1C | 41.6
CC1=NN(c2ccccc2)C(=O)/C1=C/c1cccs1 | 89.9
CN1CCN(c2ccc(-c3cccc(NC(=O)COc4ccccc4)c3)nn2)CC1 | 46.6
C#CCOCCOCCOCCNc1nc(N2CCN(C(=O)CCCCCCCCCCNC(=O)[C@H]([C@@H](C)CC)n3cc(CCCCN=C(N)N)nn3)CC2)nc(N2CCN(C(=O)CCCCCCCCCCNC(=O)[C@H](CCCCN)n3cc(C[C@@H](C)CC)nn3)CC2)n1 | 55.5
CN1CCN(c2ccccc2NC(=O)c2ccc(-c3ccc(Cl)c(Cl)c3)o2)CC1 | 46.0
Cc1cnc(NC(=O)CSc2ncc(-c3ccccc3)n2Cc2ccco2)s1 | 41.9
COc1ccc(-c2csc(-c3ccc(O)cc3)n2)cc1 | -115.7* | Rh110 interf act=8.4;Apaf-1 act conf2=4.5
Cc1cc(C)c(S(=O)(=O)Nc2ccc3c4c(cccc24)CC3)c(C)c1 | 43.0
CCOC(=O)C1=C(c2ccccc2)NC(N)=NC1c1ccc(OCc2ccc(C(=O)OC)cc2)cc1 (stereo unspecified) | 60.6
CCC(C)[C@H]1CN=C(N)N1CCc1cc(C(F)(F)F)cc(C(F)(F)F)c1 (stereo partly specified) | 56.5
COC(=O)c1ccccc1S(=O)(=O)N1CCC(C(=O)N2CCC2)CC1 | 55.4
CC/C(=N/Nc1cccc(C)c1)c1cnnc(SC)n1 | 63.2
CCC(C)NCCOCCOc1ccc(Br)cc1 (stereo unspecified) | -47.5* | Rh110 interf act=1.9;Apaf-1 act conf2=11.2
Oc1c(Br)cc(Br)cc1CNc1cccc2cccnc12 | 92.1
CN(C)CCCNC(=S)NCC(c1ccc(Cl)cc1Cl)c1c[nH]c2ccccc12 (stereo unspecified) | 41.2
Cc1cccc(C)c1OCC(=O)N(Cc1ccco1)C1CCS(=O)(=O)C1 (stereo unspecified) | -378.0* | Rh110 interf act=4.7;Apaf-1 act conf2=-0.2
C#CCOCCOCCOCCNc1nc(N2CCN(C(=O)CCCCCCCCCCNC(=O)Cn3cc(CCCCCN)nn3)CC2)nc(N2CCN(C(=O)CCCCCCCCCCNC(=O)[C@H]([C@@H](C)CC)n3cc(CCCCN=C(N)N)nn3)CC2)n1 | 85.4
CC(C)NC1=C(Cl)C(=O)c2ccccc2C1=O | 63.2
Cc1coc2c1C(=O)C(=O)c1c-2ccc2c(C)cccc12 | 96.0
CCOC(=O)NNc1ccc2nonc2c1[N+](=O)[O-] | 96.4
Cc1cccc(-c2nnc3sc(-c4ccccc4C)nn23)c1 | -48.6* | Rh110 interf act=6.3;Apaf-1 act conf2=26.3
CC1=NN(c2ccccc2)C(=O)/C1=C\N(O)c1ccccc1 | 70.5
O=c1[nH]nc(CNc2ccc(O)cc2)c2ccccc12 | 94.5
SMILES | Apaf1 activ | others
COc1ccccc1NC(=O)C1=C(C)Nc2nnnn2C1c1cccc(C)c1 (stereo unspecified) | -70.7* | Rh110 interf act=5.7;Apaf-1 act conf2=14.5
CC(=O)N1CCOc2ccc(S(=O)(=O)N(C)c3ccc(C)cc3)cc21 | 40.5
CCN(CC)c1ccc(S(=O)(=O)N2CCCCC2)cc1NC(=O)C1CSC2(C)CCC(=O)N12 (stereo unspecified) | 51.0
COC(=O)c1ccccc1-c1c2ccc(=N)cc-2oc2cc(N)ccc12 | -332.4* | Rh110 interf act=+;Apaf-1 act conf2=-81.6*
Cc1ccc(N(C)S(=O)(=O)c2cccc(C(=O)Nc3ccc(C)cn3)c2)cc1 | 44.7
COc1cc2c(cc1OC)CN(Cc1cc(=O)oc3cc(C)c(Cl)cc13)CC2 | -42.9* | Rh110 interf act=14.1;Apaf-1 act conf2=23.6
Cc1ccc2cc(C(c3nnnn3CC3CCCO3)N3CCc4ccccc4C3)c(=O)[nH]c2c1 (stereo unspecified) | 87.3
C#CCOCCOCCOCCNc1nc(N2CCN(C(=O)CCCCCCCCCCNC(=O)Cn3cc(C[C@@H](C)O)nn3)CC2)nc(N2CCN(C(=O)CCCCCCCCCCNC(=O)[C@@H](CCC(=O)O)n3cc(CCCCCN)nn3)CC2)n1 | 51.9
COc1ccccc1/C=N/Nc1cc(N(C)C)nc(N(C)C)n1 | 84.4
N#Cc1ccccc1NC(=O)CN1CCN(Cc2ccccc2)CC1 | -41.6* | Rh110 interf act=19.1;Apaf-1 act conf2=10.9
